The results in this text go back to ChEMBL document CHEMBL3272208, “(Vinylaryloxy)acetic acids. A new class of diuretic agents. 3. ((2-Nitro-1-alkenyl)aryloxy)acetic acids” (1976).

The test system of assay [1] is Canis familiaris. Kind of assay: Diuretic activity in mongrel dog assessed as potassium level in excreted urine at 10 mg/kg, iv measured between 15 to 45 mins after dosage (reference value: 7 to 63 uequiv/min). The assay is classed as functional, Canis lupus familiaris. The method in brief: (§1)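 Compounds were given iv to dogs as Na salts in H2O. […] The baseline is the mean of two 15-min periods before dosing. The response is the mean of two consecutive 15-min periods of maximal Na+ excretion, usually 15–45 min post-dose. Na+, K+ and Cl- are in μequiv/min and urine volume in ml/min, reported as control/drug.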

Assay [2] relates to Canis familiaris. Kind of assay: Diuretic activity in mongrel dog assessed as potassium level in excreted urine at 1 mg/kg, po measured for 6 hrs (reference value: 1 mequivalents). The assay is classed as functional, Canis lupus familiaris.
For assay [3], the system named is Canis familiaris. Kind of assay: Diuretic activity in mongrel dog assessed as volume of excreted urine at 1 mg/kg, iv measured between 15 to 45 mins after dosage (reference value: 1 to 4 ml/min). The assay is classed as functional, Canis lupus familiaris. The method in brief: as §1
For assay [4], the system named is Canis familiaris. Kind of assay: Diuretic activity in mongrel dog assessed as chloride level in excreted urine at 1 mg/kg, po measured for 6 hrs (reference value: 2 mequivalents). It counts as functional, Canis lupus familiaris.
The subject of assay [5] is Canis familiaris. Kind of assay: Diuretic activity in mongrel dog assessed as sodium level in excreted urine at 10 mg/kg, iv measured […] after dosage (reference value: 5 to 66 uequiv/min). It counts as functional, Canis lupus familiaris. The method in brief: as §1
In assay [6] the test system is Canis familiaris. The assay is described as follows: Diuretic activity in mongrel dog assessed as chloride level in excreted urine at 10 mg/kg, iv measured between 15 to 45 mins after dosage (reference value: 3 to 64 uequiv/min). The assay is classed as functional, Canis lupus familiaris. The method in brief: (§2)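 Compounds were given iv to dogs as Na salts in H2O. The baseline is the mean of two 15-min periods before dosing. The response is the mean of two consecutive 15-min periods of maximal Na+ excretion, usually 15–45 min post-dose. Na+, K+ and Cl- are in μequiv/min and urine volume in ml/min, reported as control/drug.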

The subject of assay [7] is Canis familiaris. The assay is described as follows: Diuretic activity in mongrel dog assessed as sodium level in excreted urine at 3 mg/kg, po measured for 6 hrs (reference value: 2 mequivalents). The assay is classed as functional, Canis lupus familiaris.
Assay [8] concerns Canis familiaris. The assay is described as follows: Diuretic activity in mongrel dog assessed as sodium level in excreted urine at 1 mg/kg, iv measured […] after dosage (reference value: 3 to 95 uequiv/min). The assay is classed as functional, Canis lupus familiaris. The method in brief: as §2
The test system of assay [9] is Canis familiaris. The assay is described as follows: Diuretic activity in mongrel dog assessed as chloride level in excreted urine at 3 mg/kg, po measured for 6 hrs (reference value: 2 mequivalents). The assay is classed as functional, Canis lupus familiaris.
Assay [10] deals with Canis familiaris. Kind of assay: Diuretic activity in mongrel dog assessed as potassium level in excreted urine at 3 mg/kg, po measured for 6 hrs (reference value: 1 mequivalents). The assay is classed as functional, Canis lupus familiaris.
In assay [11] the test system is Canis familiaris. Kind of assay: Diuretic activity in mongrel dog assessed as chloride level in excreted urine at 1 mg/kg, iv measured between 15 to 45 mins after dosage (reference value: 1 to 70 uequiv/min). The assay is classed as functional, Canis lupus familiaris. In a few lines: as §2
The subject of assay [12] is Canis familiaris. Kind of assay: Diuretic activity in mongrel dog assessed as volume of excreted urine at 10 mg/kg, iv measured between 15 to 45 mins after dosage (reference value: 1 to 4 ml/min). It counts as functional, Canis lupus familiaris. The method in brief:
as §1

Assay [13] relates to Canis familiaris. The assay is described as follows: Diuretic activity in mongrel dog assessed as potassium level in excreted urine at 1 mg/kg, iv measured between 15 to 45 mins after dosage (reference value: 6 to 47 uequiv/min). It counts as functional, Canis lupus familiaris. The method in brief:
as §1

Assay [14] relates to Canis familiaris. Kind of assay: Diuretic activity in mongrel dog assessed as sodium level in excreted urine at 1 mg/kg, po measured for 6 hrs (reference value: 2 mequivalents). It counts as functional, Canis lupus familiaris.
The subject of assay [15] is Canis familiaris. Kind of assay: Diuretic activity in mongrel dog assessed as volume of excreted urine at 5 mg/kg, po measured for 6 hrs (RVb = 180 ml).
The subject of assay [16] is Canis familiaris. The assay is described as follows: Diuretic activity in mongrel dog assessed as sodium level in excreted urine at 5 mg/kg, po measured for 6 hrs (reference value: 2 mequivalents). The assay is classed as functional, Canis lupus familiaris.
Assay [17] concerns Canis familiaris. Kind of assay: Diuretic activity in mongrel dog assessed as chloride level in excreted urine at 5 mg/kg, po measured for 6 hrs (reference value: 2 mequivalents). The assay is classed as functional, Canis lupus familiaris.
For assay [18], the system named is Canis familiaris. Kind of assay: Diuretic activity in mongrel dog assessed as potassium level in excreted urine at 5 mg/kg, po measured for 6 hrs (reference value: 1 mequivalents). The assay is classed as functional, Canis lupus familiaris.
The test system of assay [19] is Canis familiaris. Kind of assay: Diuretic activity in mongrel dog assessed as potassium level in excreted urine at 0.4 mg/kg, po measured for 6 hrs (reference value: 1 mequivalents). It counts as functional, Canis lupus familiaris.
Assay [20] concerns Canis familiaris. Kind of assay: Diuretic activity in mongrel dog assessed as sodium level in excreted urine at 0.4 mg/kg, po measured for 6 hrs (reference value: 2 mequivalents). The assay is classed as functional, Canis lupus familiaris.
The subject of assay [21] is Canis familiaris. The assay is described as follows: Diuretic activity in mongrel dog assessed as volume of excreted urine at 0.4 mg/kg, po measured for 6 hrs (RVb = 180 ml).
For assay [22], the system named is Canis familiaris. The assay is described as follows: Diuretic activity in mongrel dog assessed as chloride level in excreted urine at 0.4 mg/kg, po measured for 6 hrs (reference value: 2 mequivalents). It counts as functional, Canis lupus familiaris.
Assay [23] concerns Canis familiaris. Kind of assay: Diuretic activity in mongrel dog assessed as volume of excreted urine at 2 mg/kg, po measured for 6 hrs (RVb = 180 ml).
For assay [24], the system named is Canis familiaris. Kind of assay: Diuretic activity in mongrel dog assessed as sodium level in excreted urine at 2 mg/kg, po measured for 6 hrs (reference value: 2 mequivalents). The assay is classed as functional, Canis lupus familiaris.
For assay [25], the system named is Canis familiaris. The assay is described as follows: Diuretic activity in mongrel dog assessed as chloride level in excreted urine at 2 mg/kg, po measured for 6 hrs (reference value: 2 mequivalents). The assay is classed as functional, Canis lupus familiaris.
Assay [26] deals with Canis familiaris. The assay is described as follows: Diuretic activity in mongrel dog assessed as potassium level in excreted urine at 2 mg/kg, po measured for 6 hrs (reference value: 1 mequivalents). The assay is classed as functional, Canis lupus familiaris.
Assay [27] deals with Canis familiaris. Kind of assay: Diuretic activity in mongrel dog assessed as chloride level in excreted urine at 0.1 mg/kg, iv measured between 15 to 45 mins after dosage (reference value: 14 uequiv/min). The assay is classed as functional, Canis lupus familiaris. In a few lines: as §1
Assay [28] deals with Canis familiaris. Kind of assay: Diuretic activity in mongrel dog assessed as potassium level in excreted urine at 0.1 mg/kg, iv measured between 15 to 45 mins after dosage (reference value: 14 uequiv/min). The assay is classed as functional, Canis lupus familiaris. The method in brief:
as §1

Assay [29] deals with Canis familiaris. The assay is described as follows: Diuretic activity in mongrel dog assessed as volume of excreted urine at 0.1 mg/kg, iv measured between 15 to 45 mins after dosage (reference value: 1 ml/min). The assay is classed as functional, Canis lupus familiaris. The method in brief:
as §1

Assay [30] concerns Canis familiaris. Kind of assay: Diuretic activity in mongrel dog assessed as sodium level in excreted urine at 0.1 mg/kg, iv measured […] after dosage (reference value: 36 uequiv/min). It counts as functional, Canis lupus familiaris. The method in brief: as §1
In assay [31] the test system is Canis familiaris. Kind of assay: Diuretic activity in mongrel dog assessed as volume of excreted urine at 1 mg/kg, po measured for 6 hrs (RVb = 180 ml).

The structures appear in SMILES notation.

Regarding `C=C(CC)C(=O)c1ccc(OCC(=O)O)c(Cl)c1Cl` [ETHACRYNIC ACID], the Activity stood at 194 uEq/min in the assay on Canis familiaris [1]; 5 milliequivalent in the assay with Canis familiaris [2]; 6 mL/min with Canis familiaris [3]; 26 milliequivalent in the assay on Canis familiaris [4]; 2989 uEq/min in the assay on Canis familiaris [5]; 3324 uEq/min with Canis familiaris [6]. The Activity in the assay with Canis familiaris [7] was 37 milliequivalent; with Canis familiaris [8] it was 188 uEq/min; in the assay on Canis familiaris [9], 42 milliequivalent; with Canis familiaris [10] it was 7 milliequivalent; with Canis familiaris [11], 244 uEq/min; in the assay on Canis familiaris [12] it was 22 mL/min. Further, the Activity is on record as 52 uEq/min with Canis familiaris [13] and 21 milliequivalent with Canis familiaris [14].
`C/C(=C\c1ccc(OCC(=O)O)cc1)[N+](=O)[O-]`: the Activity came to 70 uEq/min with Canis familiaris [1]; 2 mL/min in the assay on Canis familiaris [3]; 378 mL in the assay on Canis familiaris [15]; 649 uEq/min in the assay on Canis familiaris [5]; 611 uEq/min with Canis familiaris [6]; 6 milliequivalent in the assay on Canis familiaris [16]. The Activity in the assay with Canis familiaris [8] is 82 uEq/min; in the assay on Canis familiaris [17], 4 milliequivalent; in the assay on Canis familiaris [18], 2 milliequivalent; with Canis familiaris [11], 61 uEq/min; with Canis familiaris [12] it was 6 mL/min; in the assay with Canis familiaris [13], 12 uEq/min.
Regarding `C/C(=C\c1ccc(OCC(=O)O)c(Cl)c1Cl)[N+](=O)[O-]`, the Activity came to 11 mL/min with Canis familiaris [3]; 7 milliequivalent in the assay on Canis familiaris [19]; 25 milliequivalent with Canis familiaris [20]; 628 mL with Canis familiaris [21]; 2128 uEq/min with Canis familiaris [8]; 31 milliequivalent in the assay on Canis familiaris [22]. Moreover, the results for the Activity in the assay with Canis familiaris [11] and in the assay with Canis familiaris [13] were 2163 uEq/min and 104 uEq/min, respectively.
On to `C/C(=C\c1ccc(OCC(N)=O)c(Cl)c1Cl)[N+](=O)[O-]`, for which the Activity was 485 mL in the assay on Canis familiaris [23], 25 milliequivalent in the assay with Canis familiaris [24], 39 milliequivalent in the assay on Canis familiaris [25] and 8 milliequivalent with Canis familiaris [26].
With `COC(=O)COc1ccc(/C=C(\C)[N+](=O)[O-])c(Cl)c1Cl`, the Activity with Canis familiaris [15] worked out at 769 mL; in the assay on Canis familiaris [16], 37 milliequivalent; in the assay with Canis familiaris [17], 47 milliequivalent; with Canis familiaris [18], 7 milliequivalent.
For `CC(=O)C(=Cc1ccc(OCC(=O)O)c(Cl)c1Cl)C(C)=O`, the Activity with Canis familiaris [2] came to 7 milliequivalent; in the assay with Canis familiaris [3], 11 mL/min; with Canis familiaris [27] it was 1100 uEq/min; with Canis familiaris [19], 6 milliequivalent; in the assay on Canis familiaris [28] it was 187 uEq/min; in the assay with Canis familiaris [21] it was 762 mL. Moreover, the Activity with Canis familiaris [29] amounted to 9 mL/min; in the assay on Canis familiaris [30] it was 984 uEq/min; with Canis familiaris [31] it was 492 mL; in the assay with Canis familiaris [13], 104 uEq/min; in the assay with Canis familiaris [14] it was 30 milliequivalent.
